Values after ≈ are worked out from the molar mass of the structure shown.
Columns and labels:
Assay type in all cases: functional
[1] = system: Enterococcus faecium; test: Antibacterial activity against Enterococcus faecium 7130724 by broth microdilution method
[2] = system: Enterococcus faecalis; test: Antibacterial activity against Enterococcus faecalis ATCC 29212 by broth microdilution method
Outline: (§1)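 Broth microdilution MICs were run per CLSI M07-A8 (2009). The strain panel included C. difficile ATCC 43255, E. faecalis ATCC 29212 and S. pyogenes ATCC BAA-595.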

[3] = system: Staphylococcus aureus; test: Antibacterial activity against Staphylococcus aureus A4.018 by broth microdilution method
[4] = system: Streptococcus pyogenes; test: Antibacterial activity against Streptococcus pyogenes ATCC BAA-595 by broth microdilution method; outline: as §1
[5] = Antibacterial activity against Clostridium difficile ATCC 43255 by broth microdilution method; details: Clostridioides difficile; outline: as §1
[6] = system: Escherichia coli; test: Inhibition of protein synthesis in Escherichia coli S30 extract at 2 uM after 75 mins by luciferase based luminescence assay relative to GE2270A

Row | Compound | MIC [1] | MIC [2] | MIC [3] | MIC [4] | MIC [5] | inhibition at 2 µM [6]
1 | CNC(=O)C[C@@H]1NC(=O)c2csc(n2)-c2ccc(-c3nc(N(CCCCC(=O)O)C(=O)N4CCC(C(=O)O)CC4)cs3)nc2-c2csc(n2)-c2csc(n2)[C@H]([C@@H](O)c2ccccc2)NC(=O)CNC(=O)c2nc(sc2COC)[C@H](C(C)C)NC(=O)c2nc1sc2C | > 32 µg/mL | > 32 µg/mL | > 32 µg/mL | > 32 µg/mL | > 4 µg/mL | 30%
2 | CNC(=O)C[C@@H]1NC(=O)c2csc(n2)-c2ccc(-c3nc(N(CCCCC(=O)O)C(=O)NCCCC(=O)O)cs3)nc2-c2csc(n2)-c2csc(n2)[C@H]([C@@H](O)c2ccccc2)NC(=O)CNC(=O)c2nc(sc2COC)[C@H](C(C)C)NC(=O)c2nc1sc2C | > 32 µg/mL | > 32 µg/mL | 32 µg/mL (≈ 24.1 µM) | > 32 µg/mL | 4 µg/mL (≈ 3.02 µM) | 30%
3 | CNC(=O)C[C@@H]1NC(=O)c2csc(n2)-c2ccc(-c3nc(N(CCCC(=O)O)C(=O)c4ccc(C(=O)O)cn4)cs3)nc2-c2csc(n2)-c2csc(n2)[C@H]([C@@H](O)c2ccccc2)NC(=O)CNC(=O)c2nc(sc2COC)[C@H](C(C)C)NC(=O)c2nc1sc2C | 32 µg/mL (≈ 24 µM) | 16 µg/mL (≈ 12 µM) | 32 µg/mL (≈ 24 µM) | > 32 µg/mL | 4 µg/mL (≈ 3 µM) | 30%
4 | CNC(=O)C[C@@H]1NC(=O)c2csc(n2)-c2ccc(-c3nc(N(CCCCC(CCC(=O)O)C(=O)O)C(=O)O[C@H]4CC[C@H](C(=O)O)CC4)cs3)nc2-c2csc(n2)-c2csc(n2)[C@H]([C@@H](O)c2ccccc2)NC(=O)CNC(=O)c2nc(sc2COC)[C@H](C(C)C)NC(=O)c2nc1sc2C (stereo partly specified) | 8 µg/mL (≈ 5.51 µM) | 8 µg/mL (≈ 5.51 µM) | 16 µg/mL (≈ 11 µM) | 8 µg/mL (≈ 5.51 µM) | 0.25 µg/mL (≈ 0.172 µM) | 50%
5 | CNC(=O)C[C@@H]1NC(=O)c2csc(n2)-c2ccc(-c3nc(N(CCCCC(=O)O)C(=O)OCCC(CCCCC(=O)O)C(=O)O)cs3)nc2-c2csc(n2)-c2csc(n2)[C@H]([C@@H](O)c2ccccc2)NC(=O)CNC(=O)c2nc(sc2COC)[C@H](C(C)C)NC(=O)c2nc1sc2C (stereo partly specified) | 16 µg/mL (≈ 11.2 µM) | 8 µg/mL (≈ 5.61 µM) | 16 µg/mL (≈ 11.2 µM) | 32 µg/mL (≈ 22.4 µM) | 0.5 µg/mL (≈ 0.35 µM) | 50%
6 | CNC(=O)C[C@@H]1NC(=O)c2csc(n2)-c2ccc(-c3nc(N(CCCCC(=O)O)C(=O)OCC4CC4C(=O)O)cs3)nc2-c2csc(n2)-c2csc(n2)[C@H]([C@@H](O)c2ccccc2)NC(=O)CNC(=O)c2nc(sc2COC)[C@H](C(C)C)NC(=O)c2nc1sc2C (stereo partly specified) | 0.5 µg/mL (≈ 0.374 µM) | 0.125 µg/mL (≈ 0.0934 µM) | 0.25 µg/mL (≈ 0.187 µM) | 2 µg/mL (≈ 1.49 µM) | 0.03 µg/mL (≈ 0.0224 µM) | 67%
7 | CNC(=O)C[C@@H]1NC(=O)c2csc(n2)-c2ccc(-c3nc(N(CC(CC(=O)O)OC)C(=O)O[C@H]4CC[C@H](C(=O)O)CC4)cs3)nc2-c2csc(n2)-c2csc(n2)[C@H]([C@@H](O)c2ccccc2)NC(=O)CNC(=O)c2nc(sc2COC)[C@H](C(C)C)NC(=O)c2nc1sc2C (stereo partly specified) | 1 µg/mL (≈ 0.723 µM) | 1 µg/mL (≈ 0.723 µM) | 1 µg/mL (≈ 0.723 µM) | 4 µg/mL (≈ 2.89 µM) | 0.06 µg/mL (≈ 0.0434 µM) | 67%
8 | CNC(=O)C[C@@H]1NC(=O)c2csc(n2)-c2ccc(-c3nc(N(CCCCC(=O)O)C(=O)OCC(CCCCC(=O)O)CC(=O)O)cs3)nc2-c2csc(n2)-c2csc(n2)[C@H]([C@@H](O)c2ccccc2)NC(=O)CNC(=O)c2nc(sc2COC)[C@H](C(C)C)NC(=O)c2nc1sc2C (stereo partly specified) | 8 µg/mL (≈ 5.61 µM) | 8 µg/mL (≈ 5.61 µM) | 8 µg/mL (≈ 5.61 µM) | 32 µg/mL (≈ 22.4 µM) | 1 µg/mL (≈ 0.701 µM) | 50%
9 | CNC(=O)C[C@@H]1NC(=O)c2csc(n2)-c2ccc(-c3nc(N(CCCCC(=O)O)C(=O)OCc4ccc(C(=O)O)cn4)cs3)nc2-c2csc(n2)-c2csc(n2)[C@H]([C@@H](O)c2ccccc2)NC(=O)CNC(=O)c2nc(sc2COC)[C@H](C(C)C)NC(=O)c2nc1sc2C | 1 µg/mL (≈ 0.727 µM) | 1 µg/mL (≈ 0.727 µM) | 2 µg/mL (≈ 1.45 µM) | 4 µg/mL (≈ 2.91 µM) | 0.125 µg/mL (≈ 0.0909 µM) | 67%
10 | CNC(=O)C[C@@H]1NC(=O)c2csc(n2)-c2ccc(-c3nc(N(CCCCC(=O)O)C(=O)OC(CCCCC(=O)O)CCC(=O)O)cs3)nc2-c2csc(n2)-c2csc(n2)[C@H]([C@@H](O)c2ccccc2)NC(=O)CNC(=O)c2nc(sc2COC)[C@H](C(C)C)NC(=O)c2nc1sc2C (stereo partly specified) | 32 µg/mL (≈ 22.4 µM) | 16 µg/mL (≈ 11.2 µM) | 32 µg/mL (≈ 22.4 µM) | > 32 µg/mL | 2 µg/mL (≈ 1.4 µM) | 50%
11 | CNC(=O)C[C@@H]1NC(=O)c2csc(n2)-c2ccc(-c3nc(N(C/C=C/C(=O)O)C(=O)O[C@H]4CC[C@H](C(=O)O)CC4)cs3)nc2-c2csc(n2)-c2csc(n2)[C@H]([C@@H](O)c2ccccc2)NC(=O)CNC(=O)c2nc(sc2COC)[C@H](C(C)C)NC(=O)c2nc1sc2C | 0.5 µg/mL (≈ 0.37 µM) | 0.25 µg/mL (≈ 0.185 µM) | 0.5 µg/mL (≈ 0.37 µM) | 2 µg/mL (≈ 1.48 µM) | 0.03 µg/mL (≈ 0.0222 µM) | 67%
